The source made the active and inactive calls. No cut-off for these calls is given here.
Assays:
[1] = molecular target: Ephrin type-B receptor 4 (Homo sapiens) (UniProt P54760); test: Inhibition of EPH-B4 assessed as residual activity at 10 uM
Procedure, shortened: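 Radioactivity-based enzymatic assay against a panel of 131 kinases (Dundee profiling). Activity remaining was measured with compound present at the stated concentration.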

[2] = molecular target: Ribosomal protein S6 kinase alpha-1 (Homo sapiens) (UniProt Q15418); test: Inhibition of RSK1 assessed as residual activity at 1 uM
[3] = molecular target: Receptor-interacting serine/threonine-protein kinase 2 (Homo sapiens) (UniProt O43353); test: Inhibition of RIPK2 assessed as residual activity at 1 uM
[4] = molecular target: Serine/threonine-protein kinase PAK 5 (Homo sapiens) (UniProt Q9P286); test: Inhibition of PAK7 assessed as residual activity at 10 uM relative to control
Mus musculus = test: Inhibition of LRRK2 in mouse assessed as inhibition of Ser935 autophosphorylation in spleen at 100 mg/kg, ip by immunoblot method; format: functional, organism-based; set-up: dose 100 mg/kg
[5] = molecular target: Tyrosine-protein kinase Lyn (Homo sapiens) (UniProt P07948); test: Inhibition of LYN assessed as residual activity at 10 uM relative to control
[6] = molecular target: Dual specificity mitogen-activated protein kinase kinase 1 (Homo sapiens) (UniProt Q02750); test: Inhibition of MKK1 assessed as residual activity at 1 uM
[7] = molecular target: Mitogen-activated protein kinase 1 (Homo sapiens) (UniProt P28482); test: Inhibition of ERK2 assessed as residual activity at 1 uM
Procedure, shortened: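 Radioactivity-based enzymatic activity assay of the named kinase, run as part of a 131-kinase specificity panel at the National Centre for Protein Kinase Profiling (Dundee). Residual activity was read at the stated single inhibitor concentration.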

[8] = molecular target: Myosin light chain kinase, smooth muscle (Homo sapiens) (UniProt Q15746); test: Inhibition of SmMLCK assessed as residual activity at 10 uM
[9] = molecular target: T1, Ephrin type-B receptor 2 (Homo sapiens) (UniProt P29323); test: Inhibition of EPHB2 assessed as residual activity at 10 uM relative to control
T1 sequence (whole entry): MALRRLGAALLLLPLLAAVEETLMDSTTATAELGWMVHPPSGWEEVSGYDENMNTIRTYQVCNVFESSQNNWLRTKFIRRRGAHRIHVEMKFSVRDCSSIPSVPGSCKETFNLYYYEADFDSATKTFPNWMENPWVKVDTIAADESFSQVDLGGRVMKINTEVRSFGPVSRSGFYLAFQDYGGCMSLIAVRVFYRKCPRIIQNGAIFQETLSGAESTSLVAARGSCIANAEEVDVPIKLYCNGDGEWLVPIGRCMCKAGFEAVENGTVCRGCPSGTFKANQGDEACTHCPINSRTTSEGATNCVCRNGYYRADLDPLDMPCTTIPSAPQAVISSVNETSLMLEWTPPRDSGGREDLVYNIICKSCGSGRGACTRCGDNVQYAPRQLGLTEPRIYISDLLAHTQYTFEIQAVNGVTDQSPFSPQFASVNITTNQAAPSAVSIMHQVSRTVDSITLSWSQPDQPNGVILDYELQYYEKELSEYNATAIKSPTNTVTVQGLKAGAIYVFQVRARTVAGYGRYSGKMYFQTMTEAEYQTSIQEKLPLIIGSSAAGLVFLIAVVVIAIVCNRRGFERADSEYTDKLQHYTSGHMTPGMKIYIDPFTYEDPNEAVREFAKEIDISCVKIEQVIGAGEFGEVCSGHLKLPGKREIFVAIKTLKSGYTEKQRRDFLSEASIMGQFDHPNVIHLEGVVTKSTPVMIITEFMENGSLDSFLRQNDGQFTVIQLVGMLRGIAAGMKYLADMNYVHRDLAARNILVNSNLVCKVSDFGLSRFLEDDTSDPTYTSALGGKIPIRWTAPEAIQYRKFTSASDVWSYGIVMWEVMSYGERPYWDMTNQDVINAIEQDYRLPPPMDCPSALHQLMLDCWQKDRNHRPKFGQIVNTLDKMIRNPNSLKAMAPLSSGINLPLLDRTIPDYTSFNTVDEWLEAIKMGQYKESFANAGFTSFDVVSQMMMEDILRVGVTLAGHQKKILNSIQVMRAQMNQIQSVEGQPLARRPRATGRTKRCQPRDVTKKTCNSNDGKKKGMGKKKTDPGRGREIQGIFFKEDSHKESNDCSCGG
Procedure, shortened: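 Competition kinase-binding assay (KINOMEscan) across a non-redundant panel of 329 kinases beyond the radiometric panel; residual binding expressed relative to control.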

[10] = molecular target: Phosphatidylinositol 4-phosphate 3-kinase C2 domain-containing subunit beta (Homo sapiens) (UniProt O00750); test: Inhibition of PIK3C2B assessed as residual activity at 10 uM relative to control
[11] = molecular target: Leucine-rich repeat serine/threonine-protein kinase 2 (Homo sapiens) (UniProt Q5S007); conditions: 0.01 to 1 uM
[12] = test system: Receptor-type tyrosine-protein kinase FLT3 (Homo sapiens), P36888 [D835H]; test: Inhibition of FLT3 D835H mutant assessed as residual activity at 10 uM relative to control
[13] = molecular target: T2, NUAK family SNF1-like kinase 1 (Homo sapiens) (UniProt O60285); test: Inhibition of ARK5 assessed as residual activity at 10 uM relative to control
T2 sequence (whole entry): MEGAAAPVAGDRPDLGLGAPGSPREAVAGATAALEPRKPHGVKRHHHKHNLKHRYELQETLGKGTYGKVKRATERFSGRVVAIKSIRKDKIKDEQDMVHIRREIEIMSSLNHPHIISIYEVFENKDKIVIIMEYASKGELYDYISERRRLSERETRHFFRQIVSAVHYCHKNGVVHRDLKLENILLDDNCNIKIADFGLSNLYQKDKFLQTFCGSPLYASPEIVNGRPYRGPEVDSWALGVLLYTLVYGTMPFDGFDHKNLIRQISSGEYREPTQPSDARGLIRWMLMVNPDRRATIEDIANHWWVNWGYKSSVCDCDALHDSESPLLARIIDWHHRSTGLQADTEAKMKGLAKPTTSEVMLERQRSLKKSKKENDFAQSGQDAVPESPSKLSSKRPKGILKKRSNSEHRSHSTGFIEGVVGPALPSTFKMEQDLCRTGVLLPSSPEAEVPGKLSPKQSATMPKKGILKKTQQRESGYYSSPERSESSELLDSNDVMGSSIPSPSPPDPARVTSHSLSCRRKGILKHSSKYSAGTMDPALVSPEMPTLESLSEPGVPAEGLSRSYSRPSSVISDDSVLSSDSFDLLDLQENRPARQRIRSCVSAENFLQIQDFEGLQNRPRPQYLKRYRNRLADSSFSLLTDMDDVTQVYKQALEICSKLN

[14] = molecular target: Serine/threonine-protein kinase SIK2 (Homo sapiens) (UniProt Q9H0K1); test: Inhibition of SIK2 assessed as residual activity at 10 uM relative to control
[15] = test system: Leucine-rich repeat serine/threonine-protein kinase 2 (Homo sapiens), Q5S007 [A2016T]; conditions: HEK293, 1 to 3 uM
Sequence of Leucine-rich repeat serine/threonine-protein kinase 2 (Homo sapiens), Q5S007 [A2016T] (Q5S007 whole entry A2016T): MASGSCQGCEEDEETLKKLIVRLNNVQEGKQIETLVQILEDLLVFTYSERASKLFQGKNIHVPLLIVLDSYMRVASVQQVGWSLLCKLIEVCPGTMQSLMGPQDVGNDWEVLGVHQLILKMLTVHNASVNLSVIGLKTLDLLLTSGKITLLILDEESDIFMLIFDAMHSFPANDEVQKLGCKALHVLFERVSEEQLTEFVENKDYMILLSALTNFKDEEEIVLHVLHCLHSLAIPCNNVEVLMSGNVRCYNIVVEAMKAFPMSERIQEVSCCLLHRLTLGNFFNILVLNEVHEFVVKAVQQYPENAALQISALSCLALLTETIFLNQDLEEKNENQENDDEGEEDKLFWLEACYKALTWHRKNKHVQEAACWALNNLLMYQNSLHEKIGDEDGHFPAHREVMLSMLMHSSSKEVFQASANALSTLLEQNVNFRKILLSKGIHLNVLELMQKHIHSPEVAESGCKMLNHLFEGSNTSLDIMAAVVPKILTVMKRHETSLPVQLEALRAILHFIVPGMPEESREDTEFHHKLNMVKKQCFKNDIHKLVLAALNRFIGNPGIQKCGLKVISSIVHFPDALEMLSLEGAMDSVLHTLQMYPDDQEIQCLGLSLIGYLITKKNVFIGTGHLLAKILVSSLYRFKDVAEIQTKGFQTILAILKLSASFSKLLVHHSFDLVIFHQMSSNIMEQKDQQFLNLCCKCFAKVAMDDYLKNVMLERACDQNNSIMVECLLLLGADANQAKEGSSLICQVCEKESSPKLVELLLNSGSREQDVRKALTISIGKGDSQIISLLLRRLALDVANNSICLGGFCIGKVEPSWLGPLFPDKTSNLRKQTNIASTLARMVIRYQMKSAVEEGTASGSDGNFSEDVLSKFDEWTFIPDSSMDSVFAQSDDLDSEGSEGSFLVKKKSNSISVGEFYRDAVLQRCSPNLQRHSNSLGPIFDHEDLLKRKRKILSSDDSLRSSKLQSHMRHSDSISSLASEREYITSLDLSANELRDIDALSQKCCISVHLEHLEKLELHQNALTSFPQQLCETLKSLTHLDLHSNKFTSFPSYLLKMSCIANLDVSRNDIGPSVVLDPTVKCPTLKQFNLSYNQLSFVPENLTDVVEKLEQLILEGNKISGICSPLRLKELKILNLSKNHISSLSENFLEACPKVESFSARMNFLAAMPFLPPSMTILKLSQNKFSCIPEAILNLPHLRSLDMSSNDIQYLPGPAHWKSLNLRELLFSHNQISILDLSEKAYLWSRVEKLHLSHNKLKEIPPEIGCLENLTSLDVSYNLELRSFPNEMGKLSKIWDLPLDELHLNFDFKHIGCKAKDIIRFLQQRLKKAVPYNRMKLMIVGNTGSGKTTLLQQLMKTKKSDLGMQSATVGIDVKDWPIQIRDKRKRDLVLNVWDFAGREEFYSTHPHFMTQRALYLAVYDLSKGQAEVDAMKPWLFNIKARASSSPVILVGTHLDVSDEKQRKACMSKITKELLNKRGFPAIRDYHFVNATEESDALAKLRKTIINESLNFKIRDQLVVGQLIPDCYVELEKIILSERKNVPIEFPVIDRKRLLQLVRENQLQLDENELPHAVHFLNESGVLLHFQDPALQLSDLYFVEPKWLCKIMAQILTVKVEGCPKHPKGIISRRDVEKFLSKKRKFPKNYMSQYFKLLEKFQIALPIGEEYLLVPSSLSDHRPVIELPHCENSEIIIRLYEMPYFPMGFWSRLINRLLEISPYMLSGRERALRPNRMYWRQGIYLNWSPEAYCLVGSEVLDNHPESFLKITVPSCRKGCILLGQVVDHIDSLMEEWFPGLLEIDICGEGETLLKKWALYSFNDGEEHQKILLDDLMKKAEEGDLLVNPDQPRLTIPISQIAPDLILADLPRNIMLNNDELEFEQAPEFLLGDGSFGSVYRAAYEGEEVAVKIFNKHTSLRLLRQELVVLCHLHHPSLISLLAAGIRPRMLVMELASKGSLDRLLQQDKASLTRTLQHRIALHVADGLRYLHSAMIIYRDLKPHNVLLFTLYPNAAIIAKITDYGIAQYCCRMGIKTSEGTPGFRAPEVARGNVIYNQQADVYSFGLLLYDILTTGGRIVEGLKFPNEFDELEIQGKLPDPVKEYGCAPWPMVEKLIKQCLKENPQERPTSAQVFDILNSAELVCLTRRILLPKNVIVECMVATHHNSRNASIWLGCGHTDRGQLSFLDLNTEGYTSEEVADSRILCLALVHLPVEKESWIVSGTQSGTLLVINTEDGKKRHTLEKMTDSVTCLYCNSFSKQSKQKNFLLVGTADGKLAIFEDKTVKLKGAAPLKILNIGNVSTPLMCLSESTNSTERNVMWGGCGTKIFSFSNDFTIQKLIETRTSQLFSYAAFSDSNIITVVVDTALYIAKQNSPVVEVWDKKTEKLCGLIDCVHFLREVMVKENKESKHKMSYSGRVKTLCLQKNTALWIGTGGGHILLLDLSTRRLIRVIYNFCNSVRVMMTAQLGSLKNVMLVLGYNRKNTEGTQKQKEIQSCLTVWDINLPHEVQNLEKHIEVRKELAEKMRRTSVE

Sequence of Serine/threonine-protein kinase SIK2 (Homo sapiens) (Q9H0K1 whole entry, looked up): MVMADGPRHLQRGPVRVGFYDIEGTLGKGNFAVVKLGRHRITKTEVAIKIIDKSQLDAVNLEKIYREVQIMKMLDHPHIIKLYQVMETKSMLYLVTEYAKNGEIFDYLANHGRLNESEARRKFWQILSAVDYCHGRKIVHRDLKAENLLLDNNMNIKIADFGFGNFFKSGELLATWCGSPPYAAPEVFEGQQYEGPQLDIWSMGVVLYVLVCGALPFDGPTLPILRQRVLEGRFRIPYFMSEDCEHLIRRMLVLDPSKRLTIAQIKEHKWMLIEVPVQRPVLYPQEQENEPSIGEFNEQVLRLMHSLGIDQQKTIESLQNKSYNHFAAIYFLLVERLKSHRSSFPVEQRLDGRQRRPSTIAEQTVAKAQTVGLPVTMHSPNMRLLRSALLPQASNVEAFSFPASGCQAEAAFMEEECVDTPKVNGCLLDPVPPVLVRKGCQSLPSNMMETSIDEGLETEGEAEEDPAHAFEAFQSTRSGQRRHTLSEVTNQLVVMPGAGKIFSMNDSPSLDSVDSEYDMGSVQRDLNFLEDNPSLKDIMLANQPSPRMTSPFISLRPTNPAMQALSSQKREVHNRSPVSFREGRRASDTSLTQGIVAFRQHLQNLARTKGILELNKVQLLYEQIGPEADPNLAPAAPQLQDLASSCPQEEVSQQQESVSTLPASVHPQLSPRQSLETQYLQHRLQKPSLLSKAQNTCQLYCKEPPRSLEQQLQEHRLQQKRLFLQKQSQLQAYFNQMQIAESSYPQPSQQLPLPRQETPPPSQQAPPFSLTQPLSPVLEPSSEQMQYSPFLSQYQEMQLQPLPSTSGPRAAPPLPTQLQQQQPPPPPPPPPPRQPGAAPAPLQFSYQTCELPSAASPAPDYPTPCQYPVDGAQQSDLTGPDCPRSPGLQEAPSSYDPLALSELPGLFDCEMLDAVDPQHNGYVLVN
Sequence of Dual specificity mitogen-activated protein kinase kinase 1 (Homo sapiens) (Q02750 whole entry): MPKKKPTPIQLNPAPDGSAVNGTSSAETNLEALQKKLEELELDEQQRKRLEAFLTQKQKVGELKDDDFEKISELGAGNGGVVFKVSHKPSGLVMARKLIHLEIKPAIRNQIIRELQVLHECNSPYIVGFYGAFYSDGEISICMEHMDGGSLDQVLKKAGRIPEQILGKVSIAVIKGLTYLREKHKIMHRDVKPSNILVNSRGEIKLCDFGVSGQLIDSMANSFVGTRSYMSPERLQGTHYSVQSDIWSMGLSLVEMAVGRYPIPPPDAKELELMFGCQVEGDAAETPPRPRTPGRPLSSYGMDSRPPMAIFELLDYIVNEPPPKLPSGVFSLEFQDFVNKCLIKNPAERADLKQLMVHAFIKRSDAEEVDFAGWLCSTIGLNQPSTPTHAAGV
Sequence of Leucine-rich repeat serine/threonine-protein kinase 2 (Homo sapiens) (Q5S007 whole entry): as the sequence (Q5S007 whole entry A2016T) above, with T2016A counted along it
Sequence of Ephrin type-B receptor 4 (Homo sapiens) (P54760 whole entry): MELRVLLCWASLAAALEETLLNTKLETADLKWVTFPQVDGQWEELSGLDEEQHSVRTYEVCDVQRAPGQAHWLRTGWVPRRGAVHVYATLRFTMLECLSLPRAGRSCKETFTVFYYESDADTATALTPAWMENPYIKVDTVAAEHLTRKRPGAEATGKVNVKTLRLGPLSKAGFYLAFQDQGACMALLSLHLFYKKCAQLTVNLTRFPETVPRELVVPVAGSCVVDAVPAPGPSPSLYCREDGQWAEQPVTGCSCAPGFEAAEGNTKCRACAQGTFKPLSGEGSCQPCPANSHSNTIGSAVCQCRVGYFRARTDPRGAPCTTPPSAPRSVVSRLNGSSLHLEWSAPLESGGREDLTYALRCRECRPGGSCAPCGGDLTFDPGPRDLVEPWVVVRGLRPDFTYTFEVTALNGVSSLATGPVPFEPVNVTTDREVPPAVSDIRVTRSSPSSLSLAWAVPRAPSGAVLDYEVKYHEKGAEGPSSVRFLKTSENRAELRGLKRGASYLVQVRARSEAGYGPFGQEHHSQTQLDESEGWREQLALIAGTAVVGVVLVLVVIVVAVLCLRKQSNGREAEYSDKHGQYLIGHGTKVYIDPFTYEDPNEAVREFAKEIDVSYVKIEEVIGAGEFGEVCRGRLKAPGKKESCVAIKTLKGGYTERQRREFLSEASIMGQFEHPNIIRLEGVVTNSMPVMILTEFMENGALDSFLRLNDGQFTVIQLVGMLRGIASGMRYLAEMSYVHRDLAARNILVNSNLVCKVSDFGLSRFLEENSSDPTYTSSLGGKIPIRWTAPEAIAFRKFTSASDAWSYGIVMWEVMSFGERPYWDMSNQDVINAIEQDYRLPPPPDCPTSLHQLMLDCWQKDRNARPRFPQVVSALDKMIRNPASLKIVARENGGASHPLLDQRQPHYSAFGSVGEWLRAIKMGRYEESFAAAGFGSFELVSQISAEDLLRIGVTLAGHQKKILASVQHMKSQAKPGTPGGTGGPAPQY

For `O=C(Nc1cccnc1)c1cc(-c2ccnc(F)c2)ccc1OCc1ccccc1`, the Activity [1] was 108%, the Activity [2] was 69% and the Activity [3] was 59%. For the same compound, the Activity [4] was 69%, the inhibition (Mus musculus) was “Active” and the Activity [5] was 73%. The Activity [6] was 77%, the Activity [7] was 104% and the Activity [8] was 23%. The Activity [9] was 71%, the Activity [10] was 42% and the inhibition [11] was “Active”. For the same compound, the Activity [12] was 13%, the Activity [13] was 50% and the Activity [14] was 26%. For the same compound, the inhibition [15] was “Active”.
